For orientation: inhibition means the drop in the measured response relative to a control, in per cent.

The target of experiment [1] is T1, Ephrin type-B receptor 2 (Homo sapiens) (UniProt P29323).
T1 sequence (whole entry): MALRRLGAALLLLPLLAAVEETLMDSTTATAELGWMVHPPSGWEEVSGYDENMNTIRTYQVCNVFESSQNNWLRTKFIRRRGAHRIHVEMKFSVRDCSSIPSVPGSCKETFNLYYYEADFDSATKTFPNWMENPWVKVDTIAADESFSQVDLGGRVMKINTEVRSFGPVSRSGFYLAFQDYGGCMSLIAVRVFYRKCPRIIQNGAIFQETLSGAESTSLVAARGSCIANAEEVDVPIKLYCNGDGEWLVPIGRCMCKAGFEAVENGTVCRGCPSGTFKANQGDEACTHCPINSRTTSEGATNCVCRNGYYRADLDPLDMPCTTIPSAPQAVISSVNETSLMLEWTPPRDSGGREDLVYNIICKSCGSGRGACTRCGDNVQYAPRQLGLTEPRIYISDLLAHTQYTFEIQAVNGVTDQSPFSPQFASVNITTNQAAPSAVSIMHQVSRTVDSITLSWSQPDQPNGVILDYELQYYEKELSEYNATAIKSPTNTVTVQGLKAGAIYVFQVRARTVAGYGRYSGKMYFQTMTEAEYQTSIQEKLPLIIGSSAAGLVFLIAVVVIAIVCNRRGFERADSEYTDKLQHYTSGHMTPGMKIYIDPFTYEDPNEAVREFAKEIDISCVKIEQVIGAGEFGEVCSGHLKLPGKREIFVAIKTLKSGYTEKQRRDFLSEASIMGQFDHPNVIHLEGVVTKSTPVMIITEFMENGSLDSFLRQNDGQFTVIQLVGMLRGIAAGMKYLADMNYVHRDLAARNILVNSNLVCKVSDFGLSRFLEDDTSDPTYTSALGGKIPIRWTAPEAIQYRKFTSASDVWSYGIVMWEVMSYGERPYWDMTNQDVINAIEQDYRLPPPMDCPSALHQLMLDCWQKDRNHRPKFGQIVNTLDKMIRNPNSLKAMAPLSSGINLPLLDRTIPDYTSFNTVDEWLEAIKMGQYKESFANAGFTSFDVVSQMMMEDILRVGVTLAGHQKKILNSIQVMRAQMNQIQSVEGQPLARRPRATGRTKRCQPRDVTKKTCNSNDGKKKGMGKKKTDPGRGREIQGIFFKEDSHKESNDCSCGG
The experiment is described as follows: Inhibition of EphB2 ACT labeling site in human A-375 cells at 0.5 uM by KiNativ Profiling analysis relative to control. In kind it is cell-based. The procedure, abridged:
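Live A375 melanoma cells were treated with compound at 0.5 or 5 μM, then lysed. Lysates were labeled with a lysine-reactive ATP or ADP-biotin probe. The read-out was protection of each kinase probe-labeling site from labeling, relative to control.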

The target of experiment [2] is T2, Kinase suppressor of Ras 1 (Homo sapiens) (UniProt Q8IVT5).
T2 sequence (whole entry): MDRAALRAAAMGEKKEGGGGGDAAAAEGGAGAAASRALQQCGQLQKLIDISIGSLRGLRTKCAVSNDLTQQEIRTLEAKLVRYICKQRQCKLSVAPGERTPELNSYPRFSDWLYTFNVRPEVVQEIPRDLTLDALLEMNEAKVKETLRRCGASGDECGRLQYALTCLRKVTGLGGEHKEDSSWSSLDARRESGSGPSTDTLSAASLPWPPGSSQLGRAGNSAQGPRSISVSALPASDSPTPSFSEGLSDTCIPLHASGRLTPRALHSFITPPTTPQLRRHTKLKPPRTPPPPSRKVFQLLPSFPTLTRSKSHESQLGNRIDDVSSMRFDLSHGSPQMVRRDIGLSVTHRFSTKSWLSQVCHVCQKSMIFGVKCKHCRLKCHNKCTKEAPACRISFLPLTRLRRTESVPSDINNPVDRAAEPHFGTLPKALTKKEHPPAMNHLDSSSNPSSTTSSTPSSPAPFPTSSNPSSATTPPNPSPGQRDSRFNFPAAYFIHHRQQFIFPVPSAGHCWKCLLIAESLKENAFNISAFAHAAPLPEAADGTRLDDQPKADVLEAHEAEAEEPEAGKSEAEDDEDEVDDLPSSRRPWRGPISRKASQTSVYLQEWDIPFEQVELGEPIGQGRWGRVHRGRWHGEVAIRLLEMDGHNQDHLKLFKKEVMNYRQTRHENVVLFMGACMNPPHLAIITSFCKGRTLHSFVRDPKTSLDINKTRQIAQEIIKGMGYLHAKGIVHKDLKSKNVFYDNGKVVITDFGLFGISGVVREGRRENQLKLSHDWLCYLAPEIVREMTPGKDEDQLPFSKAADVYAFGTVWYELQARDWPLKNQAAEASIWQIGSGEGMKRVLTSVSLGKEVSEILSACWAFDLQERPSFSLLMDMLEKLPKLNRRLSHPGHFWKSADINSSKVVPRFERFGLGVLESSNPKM
The experiment can be described thus: Inhibition of KSR1 ACT labeling site harbouring SKNVFYDNGK in human A-375 cells at 0.5 uM by KiNativ Profiling analysis relative to control. Format: cell-based.

The target of experiment [3] is Serine/threonine-protein kinase 10 (Homo sapiens) (UniProt O94804). The experiment is described as follows: Inhibition of LOK Lys1 labeling site harbouring NKETGALAAAKVIETK in human A-375 cells at 0.05 uM by KiNativ Profiling analysis relative to control. In kind it is cell-based.
Chain of Serine/threonine-protein kinase 10 (Homo sapiens) (O94804 whole entry, looked up): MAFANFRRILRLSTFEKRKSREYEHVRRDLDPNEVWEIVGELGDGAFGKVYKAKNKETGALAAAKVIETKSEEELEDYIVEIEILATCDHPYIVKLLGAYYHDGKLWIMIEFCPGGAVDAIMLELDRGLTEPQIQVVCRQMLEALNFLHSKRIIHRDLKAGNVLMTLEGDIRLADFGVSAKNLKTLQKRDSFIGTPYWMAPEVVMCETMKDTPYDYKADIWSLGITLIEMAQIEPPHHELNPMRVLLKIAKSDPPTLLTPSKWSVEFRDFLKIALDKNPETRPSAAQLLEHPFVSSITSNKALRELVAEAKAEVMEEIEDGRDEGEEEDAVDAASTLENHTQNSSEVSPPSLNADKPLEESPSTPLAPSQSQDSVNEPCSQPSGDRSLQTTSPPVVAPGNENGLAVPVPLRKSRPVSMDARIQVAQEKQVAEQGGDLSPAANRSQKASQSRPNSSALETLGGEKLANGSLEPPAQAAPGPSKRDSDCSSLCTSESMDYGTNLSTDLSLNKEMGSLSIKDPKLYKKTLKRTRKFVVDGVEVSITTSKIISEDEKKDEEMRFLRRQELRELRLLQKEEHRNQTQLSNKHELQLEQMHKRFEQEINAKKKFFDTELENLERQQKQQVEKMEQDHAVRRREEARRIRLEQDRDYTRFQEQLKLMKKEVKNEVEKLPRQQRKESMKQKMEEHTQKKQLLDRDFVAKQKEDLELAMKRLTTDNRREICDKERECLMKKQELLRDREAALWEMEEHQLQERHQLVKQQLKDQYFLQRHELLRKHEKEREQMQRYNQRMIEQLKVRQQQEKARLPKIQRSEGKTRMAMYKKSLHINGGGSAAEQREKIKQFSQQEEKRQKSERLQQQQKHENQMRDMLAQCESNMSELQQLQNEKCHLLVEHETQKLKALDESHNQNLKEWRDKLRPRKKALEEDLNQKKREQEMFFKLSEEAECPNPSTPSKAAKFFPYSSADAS
The target of experiment [4] is Tyrosine-protein kinase Fer (Homo sapiens, UniProt P16591). The experiment can be described thus: Inhibition of FER Lys1 labeling site in human Huh-7 cell lysate at 1 uM by KiNativ Profiling analysis relative to control. In kind it is subcellular.
Chain of Tyrosine-protein kinase Fer (P16591 whole entry, looked up): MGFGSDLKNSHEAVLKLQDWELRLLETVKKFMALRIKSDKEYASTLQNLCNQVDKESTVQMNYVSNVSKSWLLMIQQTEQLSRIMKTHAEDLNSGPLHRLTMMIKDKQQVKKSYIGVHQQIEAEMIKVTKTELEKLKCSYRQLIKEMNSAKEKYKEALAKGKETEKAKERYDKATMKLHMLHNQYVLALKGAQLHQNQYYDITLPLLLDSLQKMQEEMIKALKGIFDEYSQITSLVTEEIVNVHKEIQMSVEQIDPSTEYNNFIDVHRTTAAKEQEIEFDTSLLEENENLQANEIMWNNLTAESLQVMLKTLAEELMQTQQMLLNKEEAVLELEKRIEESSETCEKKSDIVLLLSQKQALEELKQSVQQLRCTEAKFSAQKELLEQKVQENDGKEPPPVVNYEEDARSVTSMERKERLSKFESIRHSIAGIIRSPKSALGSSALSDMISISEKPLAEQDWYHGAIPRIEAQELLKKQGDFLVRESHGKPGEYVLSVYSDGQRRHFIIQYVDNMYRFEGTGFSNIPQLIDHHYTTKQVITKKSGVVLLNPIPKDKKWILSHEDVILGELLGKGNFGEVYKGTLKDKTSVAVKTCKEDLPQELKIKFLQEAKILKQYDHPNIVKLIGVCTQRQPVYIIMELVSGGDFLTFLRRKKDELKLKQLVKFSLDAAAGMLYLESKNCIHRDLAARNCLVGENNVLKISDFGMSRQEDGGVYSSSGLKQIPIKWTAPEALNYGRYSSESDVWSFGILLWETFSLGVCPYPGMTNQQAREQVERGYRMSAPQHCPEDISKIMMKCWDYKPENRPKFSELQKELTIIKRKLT
Experiment [5] relates to L929. The experiment can be described thus: Inhibition of TNF alpha induced IKKalpha/beta phosphorylation level in mouse L929 cells at 100 nM preincubated for 30 mins followed by TNF alpha stimulation and measured after 5 mins by Western blot analysis. Format: functional, cell-based. The method, boiled down: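 Mouse L929 cells were pretreated with compound at 100 nM for 30 min, then stimulated with TNFα for 5 min. Lysates were Western blotted for phospho-IKKα/β, with tubulin as loading control.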

Molecules are shown by their SMILES. Activity calls are given as the source filed them. The calls are words filed in the database; no cut-off is given here.

`CCN1CCN(Cc2ccc(NC(=O)c3ccc(C)c(/C=C/c4cnc5[nH]ccc5c4OC)c3)cc2C(F)(F)F)CC1`: the inhibition in experiment [1] was 55.5%; in experiment [2], 16.8%; in experiment [3] it was 34.5%.
As to `CNc1cc(Oc2cc(C(=O)Nc3cc(-n4cnc(C)c4)cc(C(F)(F)F)c3)ccc2C)ncn1`, the inhibition in experiment [4] was found to be 18.2%. Besides, in experiment [5], the inhibition result was “inactive”.
For `CCN1CCN(Cc2ccc(NC(=O)c3ccc(C)c(Oc4ccnc5[nH]ccc45)c3)cc2C(F)(F)F)CC1`, the results for the inhibition in experiment [1], in experiment [2] and in experiment [3] were -2.2%, 8.5% and 47.2%, respectively.
For the molecule `CNc1cc(Oc2cc(C(=O)Nc3cc(N4CCN(C)CC4)cc(C(F)(F)F)c3)ccc2C)ncn1`, the inhibition in experiment [4] came out at 10.6%. Besides, the inhibition entry in experiment [5] was “inactive”.

The values are drawn from ChEMBL document CHEMBL5696442, “Discovery of type II inhibitors of TGFβ-activated kinase 1 (TAK1) and mitogen-activated protein kinase kinase kinase kinase 2 (MAP4K2)” (J Med Chem, 2015).
